Data from EPA's CvTdb concentration-time database.

What was measured:
[1] = system: rat; assay: concentration in blood after dosing; conditions: duration: 4 hr
[2] = system: mouse; assay: concentration in liver after dosing; conditions: dosed: dichloromethane, iv, male, B6C3F1
How it was run: (§1)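 A PubMed search, classifier screening and manual review identified published in vivo toxicokinetic studies, which together with two structured collections supplied concentration-versus-time and amount-versus-time points. Points were mostly digitised from plot screenshots with WebPlotDigitizer, otherwise copied from tables. Dose, route, subject details and medium were hand-curated from each paper, and sampling and analytical methods are those of the sources, often unreported.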

[3] = system: mouse; assay: concentration in lung after dosing; conditions: dosed: dichloromethane, iv, male, B6C3F1
How it was run: as §1

[4] = system: human; assay: concentration in expired air after dosing; negative times count back from the end of exposure; conditions: dosed: dichloromethane, inhalation, duration: 6 hr, male
How it was run: as §1

[5] = system: human; assay: concentration in blood after dosing; negative times count back from the end of exposure; conditions: dosed: dichloromethane, inhalation, duration: 6 hr, male
How it was run: as §1

[6] = system: mouse; assay: concentration in body after dosing; conditions: dosed: dichloromethane, iv, male, B6C3F1
How it was run: as §1

[7] = system: mouse; assay: concentration in kidney after dosing; conditions: dosed: dichloromethane, iv, male, B6C3F1
How it was run: as §1

CCCCCCCCCC [decane]
[1], dosed: decane, 1200 ppm, inhalation
Conditions | concentration in blood [µg/g]
0.51 h | 0.855
0.5118 h | 1.32
0.5126 h | 1.61
0.5141 h | 0.232
1.018 h | 0.402
1.021 h | 0.836
1.022 h | 1.06
1.023 h | 1.4
2.003 h | 0.669
2.007 h | 0.196
2.01 h | 0.37
2.011 h | 0.451
3.997 h | 0.455
4.002 h | 0.176
4.003 h | 0.21
5.5 min | 4.98
335 s | 6.97
338 s | 8.67

BrCBr [dibromomethane]
[1], dosed: dibromomethane, dermal, male, Fischer-344
Conditions | concentration in blood [ng/mL]
0.4941 h, 500 ppm | 965
0.5004 h, 5000 ppm | 8990
0.5042 h, 10000 ppm | 34200
0.5051 h, 1000 ppm | 1170
0.9982 h, 500 ppm | 1280
0.9999 h, 5000 ppm | 14700
1.004 h, 10000 ppm | 55200
1.005 h, 1000 ppm | 2090
2.005 h, 500 ppm | 1290
2.007 h, 1000 ppm | 2720
2.011 h, 10000 ppm | 90100
2.014 h, 5000 ppm | 30000
2.998 h, 1000 ppm | 3020
2.998 h, 10000 ppm | 120000
3 h, 500 ppm | 1150
3.005 h, 5000 ppm | 38200
4.005 h, 1000 ppm | 3130
4.005 h, 10000 ppm | 142000
4.007 h, 500 ppm | 1280
4.017 h, 5000 ppm | 44900

ClCCl [dichloromethane]
Conditions | concentration in blood [ng/mL] | concentration in body [µg/g] | concentration in expired air [ppm] | concentration in kidney [µg/g] | concentration in liver [µg/g] | concentration in lung [µg/g]
[2], 1 h, 10 mg/kg | – | – | – | – | 4.11 | –
[2], 1 h, 50 mg/kg | – | – | – | – | 15.4 | –
[2], 3 h, 10 mg/kg | – | – | – | – | 2.56 | –
[2], 3 h, 50 mg/kg | – | – | – | – | 7.81 | –
[2], 4 h, 10 mg/kg | – | – | – | – | 1.29 | –
[2], 4 h, 50 mg/kg | – | – | – | – | 7.12 | –
[2], 20 min, 10 mg/kg | – | – | – | – | 3.45 | –
[2], 20 min, 50 mg/kg | – | – | – | – | 21.6 | –
[2], 40 min, 10 mg/kg | – | – | – | – | 3.57 | –
[2], 40 min, 50 mg/kg | – | – | – | – | 15.9 | –
[3], 1 h, 10 mg/kg | – | – | – | – | – | 4.11
[3], 1 h, 50 mg/kg | – | – | – | – | – | 2.96
[3], 3 h, 10 mg/kg | – | – | – | – | – | 2.56
[3], 3 h, 50 mg/kg | – | – | – | – | – | 1.54
[3], 4 h, 10 mg/kg | – | – | – | – | – | 1.29
[3], 4 h, 50 mg/kg | – | – | – | – | – | 1.23
[3], 20 min, 10 mg/kg | – | – | – | – | – | 1.71
[3], 20 min, 50 mg/kg | – | – | – | – | – | 6.19
[3], 40 min, 10 mg/kg | – | – | – | – | – | 3.57
[3], 40 min, 50 mg/kg | – | – | – | – | – | 3.98
[4], 0.083 h, 100 ppm | – | – | 12.1 | – | – | –
[4], 0.083 h, 350 ppm | – | – | 81.3 | – | – | –
[4], 0.25 h, 100 ppm | – | – | 8.5 | – | – | –
[4], 0.25 h, 350 ppm | – | – | 58.9 | – | – | –
[4], 0.5 h, 100 ppm | – | – | 6.7 | – | – | –
[4], 0.5 h, 350 ppm | – | – | 38.7 | – | – | –
[4], 1 h, 100 ppm | – | – | 4.2 | – | – | –
[4], 1 h, 350 ppm | – | – | 25.1 | – | – | –
[4], 1.5 h, 100 ppm | – | – | 2.7 | – | – | –
[4], 1.5 h, 350 ppm | – | – | 17.7 | – | – | –
[4], 2 h, 100 ppm | – | – | 2.6 | – | – | –
[4], 2 h, 350 ppm | – | – | 14.9 | – | – | –
[4], 3 h, 100 ppm | – | – | 1.8 | – | – | –
[4], 3 h, 350 ppm | – | – | 10.3 | – | – | –
[4], 4 h, 100 ppm | – | – | 1.4 | – | – | –
[4], 4 h, 350 ppm | – | – | 8.3 | – | – | –
[4], 6 h, 350 ppm | – | – | 4.5 | – | – | –
[4], 8 h, 350 ppm | – | – | 3.2 | – | – | –
[4], 16 h, 350 ppm | – | – | 1.3 | – | – | –
[5], 1 h, 100 ppm | 150 | – | – | – | – | –
[5], 1 h, 350 ppm | 910 | – | – | – | – | –
[5], 6 h, 100 ppm | 62 | – | – | – | – | –
[5], 6 h, 350 ppm | 340 | – | – | – | – | –
[5], 16 h, 100 ppm | 12 | – | – | – | – | –
[5], 16 h, 350 ppm | 77 | – | – | – | – | –
[5], 24 h, 350 ppm | 36 | – | – | – | – | –
[6], 1 h, 10 mg/kg | – | 0.14 | – | – | – | –
[6], 1 h, 50 mg/kg | – | 0.14 | – | – | – | –
[6], 3 h, 50 mg/kg | – | 0.028 | – | – | – | –
[6], 4 h, 50 mg/kg | – | 0.018 | – | – | – | –
[6], 20 min, 10 mg/kg | – | 1.3 | – | – | – | –
[6], 20 min, 50 mg/kg | – | 1.16 | – | – | – | –
[6], 40 min, 10 mg/kg | – | 0.076 | – | – | – | –
[6], 40 min, 50 mg/kg | – | 0.076 | – | – | – | –
[7], 1 h, 10 mg/kg | – | – | – | 1.99 | – | –
[7], 1 h, 50 mg/kg | – | – | – | 3.82 | – | –
[7], 3 h, 10 mg/kg | – | – | – | 1.31 | – | –
[7], 3 h, 50 mg/kg | – | – | – | 2.17 | – | –
[7], 4 h, 10 mg/kg | – | – | – | 0.78 | – | –
[7], 4 h, 50 mg/kg | – | – | – | 1.74 | – | –
[7], 20 min, 10 mg/kg | – | – | – | 1.86 | – | –
[7], 20 min, 50 mg/kg | – | – | – | 3.7 | – | –
[7], 40 min, 10 mg/kg | – | – | – | 1.56 | – | –
[7], 40 min, 50 mg/kg | – | – | – | 5.31 | – | –

during exposure
Conditions | concentration in blood, 100 ppm [ng/mL] | concentration in blood, 350 ppm [ng/mL] | concentration in expired air, 100 ppm [ppm] | concentration in expired air, 350 ppm [ppm]
[4], -1 h | – | – | 43.3 | 192
[4], -2 h | – | – | 42.8 | 190
[4], -3 h | – | – | 41.8 | 192
[4], -4 h | – | – | 41.2 | 176
[4], -4.5 h | – | – | 40.4 | 165
[4], -5 h | – | – | 39.4 | 155
[4], -5.5 h | – | – | 36.4 | 141
[4], -5.75 h | – | – | 34.6 | 126
[4], -36 s | – | – | 45.7 | 202
[5], -1 h | 1050 | 5860 | – | –
[5], -3 h | 1110 | 5920 | – | –
[5], -6 h | 5 | 16 | – | –
